ChEMBL document CHEMBL4354873, “Rationally Designed Small-Molecule Inhibitors Targeting an Unconventional Pocket on the TLR8 Protein-Protein Interface” (J Med Chem, 2020)
Activity calls are given as the source filed them. The rule behind the calls is not given here.

Tests used:
[1] = Cytotoxicity against HEK-Blue cells expressing human TLR8 assessed as reduction in cell viability up to 100 uM measured after 24 hrs by CCK8 assay; assay type: cell-based
Outline: (§1)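 CCK-8 viability: compounds incubated 24 h at 37 °C with HEK-Blue TLR8 cells (4 × 10⁴ cells/well) or PBMCs (3 × 10⁶ cells/mL). CCK-8 was added at 1:10 for up to 2 h, then absorbance read at 450 nm. Values normalized to untreated cells as 100% survival.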

[2] = target: T1, Toll-like receptor 8 (Homo sapiens) (UniProt Q9NR97); experiment: Inhibition of TLR8 in human PBMC assessed as reduction in R848-induced TNFalpha production measured after 24 hrs by ELISA
T1 sequence (whole entry): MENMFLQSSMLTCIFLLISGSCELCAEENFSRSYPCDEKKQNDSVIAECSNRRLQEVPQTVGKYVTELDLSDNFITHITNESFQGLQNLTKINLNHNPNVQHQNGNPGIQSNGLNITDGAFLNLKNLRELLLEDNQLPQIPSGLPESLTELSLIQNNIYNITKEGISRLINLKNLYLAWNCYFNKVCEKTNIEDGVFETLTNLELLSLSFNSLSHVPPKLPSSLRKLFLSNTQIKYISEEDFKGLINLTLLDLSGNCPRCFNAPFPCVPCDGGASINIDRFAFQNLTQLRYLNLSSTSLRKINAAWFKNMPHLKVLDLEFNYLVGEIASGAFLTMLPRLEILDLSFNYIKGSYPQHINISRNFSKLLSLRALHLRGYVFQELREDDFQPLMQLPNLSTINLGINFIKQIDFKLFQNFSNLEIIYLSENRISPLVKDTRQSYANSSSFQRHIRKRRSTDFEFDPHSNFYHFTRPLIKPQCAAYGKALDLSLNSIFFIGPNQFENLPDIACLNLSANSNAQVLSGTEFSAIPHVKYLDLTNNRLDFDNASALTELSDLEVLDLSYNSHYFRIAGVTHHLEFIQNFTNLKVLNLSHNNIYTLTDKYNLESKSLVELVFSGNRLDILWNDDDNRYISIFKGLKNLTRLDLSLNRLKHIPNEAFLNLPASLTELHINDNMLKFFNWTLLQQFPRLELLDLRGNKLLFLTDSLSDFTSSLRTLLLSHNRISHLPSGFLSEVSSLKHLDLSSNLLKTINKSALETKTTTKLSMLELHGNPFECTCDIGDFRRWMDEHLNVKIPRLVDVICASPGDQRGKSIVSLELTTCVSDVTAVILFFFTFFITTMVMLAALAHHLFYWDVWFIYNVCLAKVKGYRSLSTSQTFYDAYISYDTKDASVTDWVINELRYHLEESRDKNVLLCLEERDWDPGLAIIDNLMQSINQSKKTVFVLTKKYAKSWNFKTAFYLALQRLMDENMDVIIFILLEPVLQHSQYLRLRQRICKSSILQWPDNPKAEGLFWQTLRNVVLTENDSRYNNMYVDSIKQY
Outline: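 PBMCs from healthy donors isolated by density gradient centrifugation and cultured at once at 3 × 10⁶ cells/mL in RPMI 1640. Cells received R848 and varying compound concentrations for 24 h. Supernatants spun 10 min at 4 °C, frozen at −80 °C, and TNF-α measured by ELISA.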

[3] = tested on: PBMC; experiment: Cytotoxicity against rheumatoid arthritis patient-derived PBMC assessed as reduction in cell viability up to 80 uM measured after 24 hrs by CCK8 assay; assay type: cell-based; details: human; outline: as §1
[4] = target: Toll-like receptor 5 (Homo sapiens) (UniProt O60602); experiment: Inhibition of human TLR5 expressed in HEK-Blue cells assessed as inhibition of flagellin-induced NF-kappaB activation at 20 uM measured after 24 hrs by quanti-blue based SEAP reporter gene assay; assay type: cell-based
Sequence of Toll-like receptor 5 (Homo sapiens) (O60602 whole entry): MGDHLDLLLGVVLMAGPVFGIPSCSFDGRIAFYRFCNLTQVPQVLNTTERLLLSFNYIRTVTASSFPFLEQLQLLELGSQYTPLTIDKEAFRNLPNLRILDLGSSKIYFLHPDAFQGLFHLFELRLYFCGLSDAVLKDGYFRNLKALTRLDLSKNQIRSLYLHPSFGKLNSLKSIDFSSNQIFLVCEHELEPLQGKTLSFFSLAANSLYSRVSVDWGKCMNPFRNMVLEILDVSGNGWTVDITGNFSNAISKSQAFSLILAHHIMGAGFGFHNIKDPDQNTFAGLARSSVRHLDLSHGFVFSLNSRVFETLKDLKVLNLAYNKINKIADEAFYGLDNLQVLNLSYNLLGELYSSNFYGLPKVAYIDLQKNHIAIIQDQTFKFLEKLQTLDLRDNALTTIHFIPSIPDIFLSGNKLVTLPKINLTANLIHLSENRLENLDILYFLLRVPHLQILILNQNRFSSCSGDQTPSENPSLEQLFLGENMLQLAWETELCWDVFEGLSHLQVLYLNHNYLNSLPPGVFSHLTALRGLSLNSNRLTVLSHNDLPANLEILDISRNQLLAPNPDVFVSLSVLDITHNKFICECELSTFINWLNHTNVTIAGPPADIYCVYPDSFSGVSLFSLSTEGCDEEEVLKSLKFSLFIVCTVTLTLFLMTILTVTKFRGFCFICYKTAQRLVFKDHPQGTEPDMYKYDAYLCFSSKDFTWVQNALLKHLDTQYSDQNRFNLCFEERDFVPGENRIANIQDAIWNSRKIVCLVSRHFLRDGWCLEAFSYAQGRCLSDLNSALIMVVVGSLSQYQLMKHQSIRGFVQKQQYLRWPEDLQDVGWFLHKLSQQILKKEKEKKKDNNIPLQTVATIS
Outline: (§2)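 HEK-Blue SEAP format: 4 × 10⁴ cells/well in DMEM with ligand plus compound, 24 h at 37 °C. Supernatant mixed with QUANTI-Blue up to 1 h, then A620 read. Ligands: Pam3CSK4 100 ng/mL (TLR1/2), Pam2CSK4 100 ng/mL (TLR2/6), poly(I:C) 5 µg/mL (TLR3), LPS 20 ng/mL (TLR4), flagellin 50 ng/mL (TLR5), R848 1 µg/mL (TLR7), R848 2 µg/mL (TLR8), ODN2006 0.5 µM (TLR9). Mean ± s.d.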

[5] = target: Toll-like receptor 1/2 (Homo sapiens) (UniProt O60603+Q15399); experiment: Inhibition of human TLR1/2 expressed in HEK-Blue cells assessed as inhibition of Pam3CSK4-induced NF-kappaB activation at 20 uM measured after 24 hrs by quanti-blue based SEAP reporter gene assay; assay type: cell-based; outline: as §2
[6] = target: T2, Toll-like receptor 9 (Homo sapiens) (UniProt Q9NR96); experiment: Inhibition of human TLR9 expressed in HEK-Blue cells assessed as inhibition of ODN2006-induced NF-kappaB activation at 20 uM measured after 24 hrs by quanti-blue based SEAP reporter gene assay; assay type: cell-based; outline: as §2
T2 sequence (whole entry): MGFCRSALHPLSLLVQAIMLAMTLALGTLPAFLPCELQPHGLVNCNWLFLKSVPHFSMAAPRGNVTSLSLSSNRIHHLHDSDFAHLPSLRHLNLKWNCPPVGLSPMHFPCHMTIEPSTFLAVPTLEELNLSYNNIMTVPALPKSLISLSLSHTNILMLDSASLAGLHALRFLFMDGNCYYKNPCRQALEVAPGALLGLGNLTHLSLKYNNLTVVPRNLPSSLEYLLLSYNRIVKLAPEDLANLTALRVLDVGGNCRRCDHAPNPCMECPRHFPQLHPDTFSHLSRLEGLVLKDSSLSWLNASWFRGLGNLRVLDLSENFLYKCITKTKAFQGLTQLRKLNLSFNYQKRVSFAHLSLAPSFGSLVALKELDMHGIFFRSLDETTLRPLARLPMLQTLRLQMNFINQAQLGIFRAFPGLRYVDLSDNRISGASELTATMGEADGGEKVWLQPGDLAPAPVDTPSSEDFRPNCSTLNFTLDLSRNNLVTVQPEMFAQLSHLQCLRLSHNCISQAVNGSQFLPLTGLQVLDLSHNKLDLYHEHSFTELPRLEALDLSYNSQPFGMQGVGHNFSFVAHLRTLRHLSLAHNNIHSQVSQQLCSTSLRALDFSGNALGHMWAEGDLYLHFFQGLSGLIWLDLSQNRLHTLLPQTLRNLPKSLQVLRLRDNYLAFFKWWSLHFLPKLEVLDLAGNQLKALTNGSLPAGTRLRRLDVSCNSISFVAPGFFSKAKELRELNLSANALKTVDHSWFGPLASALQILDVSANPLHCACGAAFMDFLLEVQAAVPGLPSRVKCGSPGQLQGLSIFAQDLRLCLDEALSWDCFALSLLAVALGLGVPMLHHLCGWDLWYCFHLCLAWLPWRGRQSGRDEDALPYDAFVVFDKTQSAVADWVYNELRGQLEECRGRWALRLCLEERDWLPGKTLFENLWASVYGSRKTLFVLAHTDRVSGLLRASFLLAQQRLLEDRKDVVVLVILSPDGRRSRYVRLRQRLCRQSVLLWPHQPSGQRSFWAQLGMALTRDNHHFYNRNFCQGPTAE

inhibition [2]: Dose-dependent effect | inhibition [4]: inactive | inhibition [5]: inactive | inhibition [6]: inactive
SMILES: CSc1nnc(CCCO)n1-c1cc(C)c(C)c(C)c1
Activity [1]: Non-Toxic | Activity [3]: Non-Toxic
